How the values were obtained:
Type in all cases: functional
IGROV-1 = assay: Growth inhibition of human IGROV1 cells incubated for 48 hrs by sulforhodamine B assay; settings: IGROV-1, 48 h; for CC50: read-out: LC50 (the source's name)
In short: (§1)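 NCI-60 five-dose screen at 0.01, 0.1, 1, 10 and 100 µM, 48 h incubation, sulforhodamine B end point. GI50 (50% decrease in net growth), TGI (total growth inhibition) and LC50 (net 50% loss of initial cells) taken from log concentration versus % growth inhibition curves.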

SK-MEL-28 = assay: Growth inhibition of human SK-MEL-28 cells incubated for 48 hrs by sulforhodamine B assay; settings: SK-MEL-28, 48 h
In short: (§2)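 NCI 60 human tumour cell line panel, five-dose study at 0.01, 0.1, 1, 10 and 100 µM, 48 h incubation. Sulforhodamine B protein-binding dye end point. GI50 (50% decrease in net cell growth), TGI (total growth inhibition) and LC50 (net 50% loss of initial cells) read from log concentration versus % growth inhibition curves.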

786-0 = assay: Growth inhibition of human 786-0 cells incubated for 48 hrs by sulforhodamine B assay; settings: 786-0, 48 h; in short: as §1
OVCAR-3 = assay: Growth inhibition of human OVCAR3 cells incubated for 48 hrs by sulforhodamine B assay; settings: OVCAR-3, 48 h; for CC50: read-out: LC50 (the source's name); in short: as §1
HOP-62 = assay: Growth inhibition of human HOP62 cells incubated for 48 hrs by sulforhodamine B assay; settings: HOP-62, 48 h; for CC50: read-out: LC50 (the source's name); in short: as §1
BT-549 = assay: Growth inhibition of human BT549 cells incubated for 48 hrs by sulforhodamine B assay; settings: BT-549, 48 h; for CC50: read-out: LC50 (the source's name); in short: as §1
DU-145 = assay: Growth inhibition of human DU145 cells incubated for 48 hrs by sulforhodamine B assay; settings: DU-145, 48 h; for CC50: read-out: LC50 (the source's name); in short: as §1
KM12 = assay: Growth inhibition of human KM12 cells incubated for 48 hrs by sulforhodamine B assay; settings: KM12, 48 h; for CC50: read-out: LC50 (the source's name); in short: as §1
HL-60(TB) = assay: Growth inhibition of human HL-60(TB) cells incubated for 48 hrs by sulforhodamine B assay; settings: HL-60, 48 h; for CC50: read-out: LC50 (the source's name)
In short: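 NCI-60 five-dose screen at 0.01, 0.1, 1, 10 and 100 µM for 48 h, sulforhodamine B read-out. GI50 taken from log concentration versus % growth inhibition curves as the concentration giving 50% decrease in net cell growth.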

HT-29 = assay: Growth inhibition of human HT-29 cells incubated for 48 hrs by sulforhodamine B assay; settings: HT-29, 48 h; in short: as §1
NCI-H522 = assay: Growth inhibition of human NCI-H522 cells incubated for 48 hrs by sulforhodamine B assay; settings: NCI-H522, 48 h; for CC50: read-out: LC50 (the source's name); in short: as §1
SN12C = assay: Growth inhibition of human SN12C cells incubated for 48 hrs by sulforhodamine B assay; settings: for CC50: read-out: LC50 (the source's name); in short: as §2
U-251 = assay: Growth inhibition of human U251 cells incubated for 48 hrs by sulforhodamine B assay; settings: U-251, 48 h; for CC50: read-out: LC50 (the source's name); in short: as §2
LOX IMVI = assay: Growth inhibition of human LOXIMVI cells incubated for 48 hrs by sulforhodamine B assay; settings: for CC50: read-out: LC50 (the source's name); in short: as §1
UACC-257 = assay: Growth inhibition of human UACC257 cells incubated for 48 hrs by sulforhodamine B assay; settings: UACC-257, 48 h; for CC50: read-out: LC50 (the source's name); in short: as §2
ACHN = assay: Growth inhibition of human ACHN cells incubated for 48 hrs by sulforhodamine B assay; settings: for CC50: read-out: LC50 (the source's name); in short: as §1
OVCAR-4 = assay: Growth inhibition of human OVCAR4 cells incubated for 48 hrs by sulforhodamine B assay; settings: OVCAR-4, 48 h; in short: as §1
RPMI-8226 = assay: Growth inhibition of human RPMI8226 cells incubated for 48 hrs by sulforhodamine B assay; settings: RPMI-8226, 48 h; for CC50: read-out: LC50 (the source's name); in short: as §2
CAKI-1 = assay: Growth inhibition of human Caki1 cells incubated for 48 hrs by sulforhodamine B assay; settings: CAKI-1, 48 h; for CC50: read-out: LC50 (the source's name); in short: as §1
CCRF-CEM = assay: Growth inhibition of human CCRF-CEM cells incubated for 48 hrs by sulforhodamine B assay; settings: for CC50: read-out: LC50 (the source's name); in short: as §1
OVCAR-8 = assay: Growth inhibition of human OVCAR8 cells incubated for 48 hrs by sulforhodamine B assay; settings: OVCAR-8, 48 h; for CC50: read-out: LC50 (the source's name); in short: as §1
K562 = assay: Growth inhibition of human K562 cells incubated for 48 hrs by sulforhodamine B assay; settings: K562, 48 h; for CC50: read-out: LC50 (the source's name); in short: as §1
NCI-H322M = assay: Growth inhibition of human NCI-H322M cells incubated for 48 hrs by sulforhodamine B assay; settings: for CC50: read-out: LC50 (the source's name); in short: as §1
SF-539 = assay: Growth inhibition of human SF539 cells incubated for 48 hrs by sulforhodamine B assay; settings: SF-539, 48 h; for CC50: read-out: LC50 (the source's name); in short: as §2
A498 = assay: Growth inhibition of human A498 cells incubated for 48 hrs by sulforhodamine B assay; settings: A498, 48 h; in short: as §1
NCI-H460 = assay: Growth inhibition of human NCI-H460 cells incubated for 48 hrs by sulforhodamine B assay; settings: NCI-H460, 48 h; for CC50: read-out: LC50 (the source's name); in short: as §1
UO-31 = assay: Growth inhibition of human UO31 cells incubated for 48 hrs by sulforhodamine B assay; settings: UO-31, 48 h; in short: as §2
NCI-H23 = assay: Growth inhibition of human NCI-H23 cells incubated for 48 hrs by sulforhodamine B assay; settings: NCI-H23, 48 h; for CC50: read-out: LC50 (the source's name); in short: as §1

## C=C1CC[C@@H]2[C@](C)(COC(C)=O)[C@H](OC(C)=O)CC[C@@]2(C)[C@H]1CC(Nc1ccc(S(=O)(=O)Nc2ncccn2)cc1)C1=CCOC1=O (some centres not stated)
IGROV-1
  GI50: 2.04 µM
  TGI: 4.41 µM
  CC50: 9.53 µM
SK-MEL-28
  GI50: 1.69 µM
  LC50 (50% net cell kill): 6.2 µM
  TGI: 3.24 µM
786-0
  GI50: 1.77 µM
  LC50 (concentration giving net 50% loss of initial cells): 6.51 µM
  TGI: 3.39 µM
OVCAR-3
  GI50: 1.21 µM
  TGI: 2.54 µM
  CC50: 5.31 µM
HOP-62
  GI50: 3.02 µM
  TGI: 6.44 µM
  CC50: 21.5 µM
BT-549
  GI50: 1.64 µM
  TGI: 3.39 µM
  CC50: 7.04 µM
DU-145
  GI50: 1.62 µM
  TGI: 3.07 µM
  CC50: 5.83 µM
KM12
  GI50: 2.33 µM
  TGI: 5.54 µM
  CC50: 17.8 µM
HL-60(TB)
  GI50: 1.3 µM
  TGI: 3.64 µM
  CC50: > 100 µM
HT-29
  GI50: 1.03 µM
  TGI: 2.79 µM
NCI-H522
  GI50: 0.49 µM
  TGI: 2.07 µM
  CC50: 6.45 µM
SN12C
  GI50: 0.43 µM
  TGI: 1.96 µM
  CC50: 5.82 µM
U-251
  GI50: 1.74 µM
  TGI: 3.28 µM
  CC50: 6.17 µM
LOX IMVI
  GI50: 0.89 µM
  TGI: 2.21 µM
  CC50: 5.06 µM
UACC-257
  GI50: 2.34 µM
  TGI: 6.07 µM
  CC50: 21.9 µM
ACHN
  GI50: 1.72 µM
  TGI: 3.27 µM
  CC50: 6.2 µM
OVCAR-4
  GI50: 1.85 µM
  LC50: 19.3 µM
  TGI: 5.26 µM
RPMI-8226
  GI50: 0.54 µM
  TGI: 3.12 µM
  CC50: > 100 µM
CAKI-1
  GI50: 1.74 µM
  TGI: 4.04 µM
  CC50: 9.39 µM
CCRF-CEM
  GI50: 0.73 µM
  TGI: 3.41 µM
  CC50: > 100 µM
OVCAR-8
  GI50: 1.48 µM
  TGI: 3.55 µM
  CC50: 8.53 µM
K562
  GI50: 1.73 µM
  TGI: 11.7 µM
  CC50: > 100 µM
NCI-H322M
  GI50: 3.12 µM
  TGI: 11.1 µM
  CC50: 35.6 µM
SF-539
  GI50: 1.5 µM
  TGI: 2.94 µM
  CC50: 5.78 µM
A498
  GI50: 12.3 µM
  LC50 (concentration giving net 50% loss of initial cells): 49.9 µM
  TGI: 24.7 µM
NCI-H460
  GI50: 1.98 µM
  TGI: 4.06 µM
  CC50: 8.32 µM
UO-31
  GI50: 1.51 µM
  LC50 (concentration giving net 50% loss of initial cells): 5.85 µM
  TGI: 2.97 µM
NCI-H23
  GI50: 2.11 µM
  TGI: 5.38 µM
  CC50: 26.7 µM

## C=C1CC[C@@H]2[C@](C)(COC(C)=O)[C@H](OC(C)=O)CC[C@@]2(C)[C@H]1CC(Nc1ccc(S(=O)(=O)Nc2nccc(C)n2)cc1)C1=CCOC1=O (some centres not stated)
IGROV-1
  GI50: 3.62 µM
  TGI: 13.6 µM
  CC50: 45.5 µM
SK-MEL-28
  GI50: 2.83 µM
  LC50 (50% net cell kill): 36.3 µM
  TGI: 10.1 µM
786-0
  GI50: 2.27 µM
  LC50 (concentration giving net 50% loss of initial cells): 13.8 µM
  TGI: 5.06 µM
OVCAR-3
  GI50: 1.76 µM
  TGI: 3.36 µM
  CC50: 6.43 µM
HOP-62
  GI50: 10.3 µM
  TGI: 22.5 µM
  CC50: 49.3 µM
BT-549
  GI50: 2.3 µM
  TGI: 5.61 µM
  CC50: 18.7 µM
DU-145
  GI50: 3.36 µM
  TGI: 11.8 µM
  CC50: 34.9 µM
KM12
  GI50: 4.59 µM
  TGI: 16.4 µM
  CC50: 44.4 µM
HL-60(TB)
  GI50: 2.1 µM
  TGI: 5.63 µM
  CC50: > 100 µM
HT-29
  GI50: 2.02 µM
  TGI: 4.24 µM
HT-29; read-out: LC50 (the source's name)
  CC50: 8.93 µM
NCI-H522
  GI50: 1.26 µM
  TGI: 3.1 µM
  CC50: 7.62 µM
SN12C
  GI50: 2.64 µM
  TGI: 6.17 µM
  CC50: 81.2 µM
U-251
  GI50: 3.17 µM
  TGI: 10.7 µM
  CC50: 33.3 µM
LOX IMVI
  GI50: 1.53 µM
  TGI: 3.24 µM
  CC50: 6.89 µM
UACC-257
  GI50: 4.8 µM
  TGI: 16.4 µM
  CC50: 42.8 µM
ACHN
  GI50: 3.64 µM
  TGI: 13 µM
  CC50: 38.4 µM
OVCAR-4
  GI50: 4.37 µM
  LC50: 41.4 µM
  TGI: 15.8 µM
RPMI-8226
  GI50: 1.95 µM
  TGI: 6.84 µM
  CC50: > 100 µM
CAKI-1
  GI50: 3.56 µM
  TGI: 12.5 µM
  CC50: 35.5 µM
CCRF-CEM
  GI50: 0.0073 µM
  TGI: 3.09 µM
  CC50: > 100 µM
OVCAR-8
  GI50: 2.61 µM
  TGI: 8.56 µM
  CC50: 47.6 µM
K562
  GI50: 2.97 µM
  TGI: 21.7 µM
  CC50: > 100 µM
NCI-H322M
  GI50: 11.3 µM
  TGI: 23.9 µM
  CC50: 50.7 µM
SF-539
  GI50: 2.07 µM
  TGI: 4.73 µM
  CC50: 12.4 µM
A498
  GI50: 14.8 µM
  LC50 (concentration giving net 50% loss of initial cells): 54.4 µM
  TGI: 28.4 µM
NCI-H460
  GI50: 4.88 µM
  TGI: 18.3 µM
  CC50: 53.9 µM
UO-31
  GI50: 2.91 µM
  LC50 (concentration giving net 50% loss of initial cells): 33.3 µM
  TGI: 10.6 µM
NCI-H23
  GI50: 3.78 µM
  TGI: 16 µM
  CC50: 50.6 µM
